Results from publication PMC9283309 (Journal of medicinal chemistry, 2022).
One block for each compound: values may come before it.

Experiments:
[1] = tested on: murine melanoma (B16-OVA); conditions: combination with checkpoint inhibitor anti-PD-L1, diprovocim/OVA i.m.; cited from earlier work
[2] = tested on: OVA-specific IgG, IgG1, IgG2b; test: Antibody response assay: serum OVA-specific IgG, IgG1, IgG2b by ELISA; type: in vivo, C57BL/6J mice; conditions: 14 days after a single immunization, i.m. with OVA, 10 mg/kg
Summary of the method: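 Female 8-week C57BL/6J mice (ca. 20 g) injected i.m. on day 0 with 100 μg OVA (5 mg/kg) plus 200 μg (10 mg/kg) test compound in DMSO:Tween 80:saline (1:1:8); serum taken day 14. ELISA: plates coated with 5 μg/mL OVA overnight at 4 °C, blocked 1% BSA 1 h, serum (diluted in 1% BSA) 2 h, HRP anti-mouse IgG/IgG1/IgG2b 1 h RT, TMB, A450.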

[3] = tested on: adaptive immune response (CD4- and CD-8 dependent responses); test: In vivo adjuvant activity on co-administration with OVA; set-up: species or system C57BL/6J mice; conditions: i.m. with OVA, 10 mg/kg
[4] = co-administered i.m. with ovalbumin (OVA); cited from earlier work
[5] = molecular target: mTLR1/TLR2 (Mus musculus, UniProt Q9EPQ1+Q9QUN7); type: cell-based, mouse (C57BL/6J); conditions: mouse macrophages; for murine efficacy/activity in words: compared with diprovocim-1
[6] = molecular target: hTLR1/TLR2 (Homo sapiens, UniProt O60603+Q15399); test: Stimulated release of TNF-α from differentiated THP-1 cells; type: cell-based; conditions: text comment on Figure 3 data, compared with diprovocim-1
[7] = tested on: TLR4; type: cell-based, mouse; conditions: 500 nM, diprovocim-X versus diprovocim-1
[8] = molecular target: TLR1 (Homo sapiens, UniProt O60603+Q15399); type: cell-based; conditions: 5 nM; anti-TLR1 20 μg/mL, 1 h pretreatment
Summary of the method: (§1)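 THP-1 cells PMA-differentiated (100 nM, 24 h) then rested 24 h in fresh RPMI/10% FBS. Cells pretreated 1 h with neutralizing anti-TLR1, anti-TLR2 or anti-TLR6 (20 μg/mL) before stimulation with 5 nM test compound; no-antibody wells as control. TNF-α release was the read-out.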

[9] = molecular target: TLR2 (Homo sapiens, UniProt O60603+Q15399); type: cell-based; conditions: 5 nM; anti-TLR2 20 μg/mL, 1 h pretreatment
Summary of the method: as §1

Sequence of mTLR1/TLR2 (Q9EPQ1 26-795): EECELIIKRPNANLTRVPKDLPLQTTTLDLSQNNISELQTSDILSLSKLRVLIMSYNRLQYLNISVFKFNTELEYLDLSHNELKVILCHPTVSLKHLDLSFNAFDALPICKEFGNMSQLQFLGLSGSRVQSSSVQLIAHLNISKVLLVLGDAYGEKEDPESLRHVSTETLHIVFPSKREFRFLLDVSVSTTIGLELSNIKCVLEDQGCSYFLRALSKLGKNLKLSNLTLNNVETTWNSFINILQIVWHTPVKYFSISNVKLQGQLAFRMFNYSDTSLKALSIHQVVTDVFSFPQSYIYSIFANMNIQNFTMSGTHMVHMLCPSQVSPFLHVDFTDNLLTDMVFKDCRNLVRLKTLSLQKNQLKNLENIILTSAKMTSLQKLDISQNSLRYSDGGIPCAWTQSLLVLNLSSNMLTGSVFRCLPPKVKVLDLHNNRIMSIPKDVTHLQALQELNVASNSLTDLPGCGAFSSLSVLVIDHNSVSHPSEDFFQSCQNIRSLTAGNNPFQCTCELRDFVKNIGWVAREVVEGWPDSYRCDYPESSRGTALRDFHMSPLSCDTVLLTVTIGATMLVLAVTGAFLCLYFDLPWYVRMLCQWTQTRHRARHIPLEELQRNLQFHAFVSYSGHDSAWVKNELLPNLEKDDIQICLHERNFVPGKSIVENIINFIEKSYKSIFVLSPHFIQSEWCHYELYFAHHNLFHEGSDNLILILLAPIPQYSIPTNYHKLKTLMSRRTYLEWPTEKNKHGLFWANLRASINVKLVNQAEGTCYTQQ
Sequence of mTLR1/TLR2 (Q9QUN7 25-784): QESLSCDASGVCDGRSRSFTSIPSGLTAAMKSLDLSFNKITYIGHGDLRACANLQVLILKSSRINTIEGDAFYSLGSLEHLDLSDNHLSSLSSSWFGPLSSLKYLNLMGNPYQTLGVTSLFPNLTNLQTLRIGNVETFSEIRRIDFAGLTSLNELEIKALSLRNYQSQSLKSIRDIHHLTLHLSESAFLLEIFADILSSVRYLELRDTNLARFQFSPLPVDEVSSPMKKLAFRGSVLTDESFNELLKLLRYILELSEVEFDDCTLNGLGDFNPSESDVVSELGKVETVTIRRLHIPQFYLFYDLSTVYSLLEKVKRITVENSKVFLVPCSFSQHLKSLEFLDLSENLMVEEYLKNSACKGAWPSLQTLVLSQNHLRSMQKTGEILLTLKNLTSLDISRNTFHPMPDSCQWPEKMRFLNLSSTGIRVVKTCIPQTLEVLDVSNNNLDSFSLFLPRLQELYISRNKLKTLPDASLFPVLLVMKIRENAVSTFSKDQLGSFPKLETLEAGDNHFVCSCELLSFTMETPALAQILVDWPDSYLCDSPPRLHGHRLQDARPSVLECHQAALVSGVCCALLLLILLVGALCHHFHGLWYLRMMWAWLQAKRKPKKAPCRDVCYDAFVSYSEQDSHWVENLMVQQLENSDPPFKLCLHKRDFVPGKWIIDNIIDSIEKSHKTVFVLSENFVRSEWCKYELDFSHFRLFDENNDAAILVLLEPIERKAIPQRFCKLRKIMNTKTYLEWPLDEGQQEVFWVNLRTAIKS
Sequence of TLR2 (O60603 21-784): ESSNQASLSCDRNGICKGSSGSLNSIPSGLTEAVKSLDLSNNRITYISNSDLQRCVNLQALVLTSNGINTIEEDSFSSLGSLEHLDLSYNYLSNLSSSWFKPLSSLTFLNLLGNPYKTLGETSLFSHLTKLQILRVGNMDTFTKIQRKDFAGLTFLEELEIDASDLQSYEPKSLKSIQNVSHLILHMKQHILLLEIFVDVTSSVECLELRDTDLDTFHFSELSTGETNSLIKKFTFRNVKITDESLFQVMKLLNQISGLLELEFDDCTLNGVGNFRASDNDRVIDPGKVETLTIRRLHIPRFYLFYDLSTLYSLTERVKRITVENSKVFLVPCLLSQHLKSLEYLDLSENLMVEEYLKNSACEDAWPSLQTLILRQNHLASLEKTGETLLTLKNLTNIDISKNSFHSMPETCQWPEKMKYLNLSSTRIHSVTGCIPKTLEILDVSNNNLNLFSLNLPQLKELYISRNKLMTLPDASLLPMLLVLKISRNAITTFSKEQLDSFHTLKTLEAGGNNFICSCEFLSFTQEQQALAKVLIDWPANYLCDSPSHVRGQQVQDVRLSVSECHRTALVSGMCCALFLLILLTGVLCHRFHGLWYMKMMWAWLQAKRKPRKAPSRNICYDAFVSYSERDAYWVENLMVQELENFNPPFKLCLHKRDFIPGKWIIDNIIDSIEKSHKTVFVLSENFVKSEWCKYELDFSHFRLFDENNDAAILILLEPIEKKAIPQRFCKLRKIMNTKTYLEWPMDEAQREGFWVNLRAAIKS
Sequence of TLR2 (Q15399 25-786): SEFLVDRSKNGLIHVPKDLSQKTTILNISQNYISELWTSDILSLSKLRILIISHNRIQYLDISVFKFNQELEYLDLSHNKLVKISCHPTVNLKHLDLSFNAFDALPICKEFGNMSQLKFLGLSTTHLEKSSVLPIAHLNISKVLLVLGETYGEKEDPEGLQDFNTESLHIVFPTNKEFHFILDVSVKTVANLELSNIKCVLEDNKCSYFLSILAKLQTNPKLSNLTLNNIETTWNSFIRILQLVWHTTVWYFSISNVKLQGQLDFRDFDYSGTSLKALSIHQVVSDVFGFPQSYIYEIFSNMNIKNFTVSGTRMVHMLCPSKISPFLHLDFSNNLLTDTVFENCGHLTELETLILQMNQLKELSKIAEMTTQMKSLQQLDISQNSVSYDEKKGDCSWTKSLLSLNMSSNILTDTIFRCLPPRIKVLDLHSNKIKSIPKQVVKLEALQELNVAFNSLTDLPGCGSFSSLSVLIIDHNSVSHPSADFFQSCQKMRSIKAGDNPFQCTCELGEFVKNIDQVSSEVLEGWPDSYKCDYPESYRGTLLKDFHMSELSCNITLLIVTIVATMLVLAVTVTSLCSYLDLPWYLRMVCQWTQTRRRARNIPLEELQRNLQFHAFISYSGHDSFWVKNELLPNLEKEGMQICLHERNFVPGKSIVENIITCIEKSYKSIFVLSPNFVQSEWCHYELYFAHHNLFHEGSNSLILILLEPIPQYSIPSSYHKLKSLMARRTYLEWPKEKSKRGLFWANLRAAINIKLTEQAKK
Sequence of hTLR1/TLR2 (Q15399 25-786): as above
Sequence of hTLR1/TLR2 (O60603 21-784): as the sequence (O60603 21-784) above
Sequence of TLR1 (Q15399 25-786): as the sequence (Q15399 25-786) above
Sequence of TLR1 (O60603 21-784): as the sequence (O60603 21-784) above

SMILES: O=C(N[C@H]1C[C@@H]1c1ccccc1)[C@@H]1CN(C(=O)c2ccc(C(=O)N3C[C@@H](C(=O)N[C@H]4C[C@@H]4c4ccccc4)[C@H](C(=O)N[C@H]4C[C@@H]4c4ccccc4)C3)cc2)C[C@H]1C(=O)N[C@H]1C[C@@H]1c1ccccc1 [compound 1]
- tumor response, B16-OVA [1]: eradicated tumors
- OVA-specific circulating antibodies (IgG, IgG1, IgG2b) [2]: strong responses
- adjuvant activity in mice [3]: comparable adjuvant activity
- adjuvant activity in mice [4]: effective adjuvant

SMILES: CC(C)(C)OC(=O)NCCCCCCCCCCCCNC(=O)[C@@H]1CN(C(=O)c2ccc(C(=O)N3C[C@@H](C(=O)N[C@H]4C[C@@H]4c4ccccc4)[C@H](C(=O)N[C@H]4C[C@@H]4c4ccccc4)C3)cc2)C[C@H]1C(=O)N[C@H]1C[C@@H]1c1ccccc1 [compound 17, tert-Butyl (12-((3S,4S)-1-(4-((3S,4S)-3,4-bis(((1S,2R)-2-phenylcyclopropyl)carbamoyl)-pyrrolidine-1-carbonyl)benzoyl)-4-(((1S,2R)-2-phenylcyclopropyl)carbamoyl)pyrrolidine-3-carboxamido)dodecyl)carbamate]
- murine efficacy/activity in words [5]: did not display this increased or improved murine activity

SMILES: C#CCCCCCCCCCCCCNC(=O)[C@@H]1CN(C(=O)c2ccc(C(=O)N3C[C@@H](C(=O)N[C@H]4C[C@@H]4c4ccccc4)[C@H](C(=O)N[C@H]4C[C@@H]4c4ccccc4)C3)cc2)C[C@H]1C(=O)N[C@H]1C[C@@H]1c1ccccc1 [compound 19, (3S,4S)-1-(4-((3S,4S)-3,4-Bis(((1S,2R)-2-phenylcyclopropyl)carbamoyl)pyrrolidine-1-carbonyl)-benzoyl)-N^3-((1S,2R)-2-phenylcyclopropyl)-N^4-(tetradec-13-yn-1-yl)pyrrolidine-3,4-dicarboxamide]
- response efficacy in words [6]: small improvement in the response efficacy

- murine efficacy/activity in words [5]: substantial increase in efficacy
SMILES: O=C(NCCCCCCCCc1ccc(O)cc1)[C@@H]1CN(C(=O)c2ccc(C(=O)N3C[C@@H](C(=O)N[C@H]4C[C@@H]4c4ccccc4)[C@H](C(=O)N[C@H]4C[C@@H]4c4ccccc4)C3)cc2)C[C@H]1C(=O)N[C@H]1C[C@@H]1c1ccccc1 [compound 26, (3S,4S)-1-(4-((3S,4S)-3,4-Bis(((1S,2R)-2-phenylcyclopropyl)carbamoyl)pyrrolidine-1-carbonyl)-benzoyl)-N^3-(8-(4-hydroxyphenyl)octyl)-N^4-((1S,2R)-2-phenylcyclopropyl)pyrrolidine-3,4-dicarboxamide]

- murine efficacy/activity in words [5]: substantial increase in efficacy
SMILES: Nc1ccc(CCCCCCCCNC(=O)[C@@H]2CN(C(=O)c3ccc(C(=O)N4C[C@@H](C(=O)N[C@H]5C[C@@H]5c5ccccc5)[C@H](C(=O)N[C@H]5C[C@@H]5c5ccccc5)C4)cc3)C[C@H]2C(=O)N[C@H]2C[C@@H]2c2ccccc2)cc1 [compound 27, (3S,4S)-N^3-(8-(4-Aminophenyl)octyl)-1-(4-((3S,4S)-3,4-bis(((1S,2R)-2-phenylcyclopropyl)-carbamoyl)pyrrolidine-1-carbonyl)benzoyl)-N^4-((1S,2R)-2-phenylcyclopropyl)pyrrolidine-3,4-dicarboxamide]

SMILES: CC(C)(C)OC(=O)NCC(=O)OCCCCCCCCCCCCNC(=O)[C@@H]1CN(C(=O)c2ccc(C(=O)N3C[C@@H](C(=O)N[C@H]4C[C@@H]4c4ccccc4)[C@H](C(=O)N[C@H]4C[C@@H]4c4ccccc4)C3)cc2)C[C@H]1C(=O)N[C@H]1C[C@@H]1c1ccccc1 [compound 35, 12-((3S,4S)-1-(4-((3S,4S)-3,4-Bis(((1S,2R)-2-phenylcyclopropyl)carbamoyl)-pyrrolidine-1-carbonyl)benzoyl)-4-(((1S,2R)-2-phenylcyclopropyl)carbamoyl)-pyrrolidine-3-carboxamido)dodecyl-2-((tert-butoxycarbonyl)amino)acetate]
- OVA-specific circulating antibodies (IgG, IgG1, IgG2b) [2]: strong responses
- efficacy as a TNF inducer in mouse macrophage cultures [7]: greater efficacy
- dependence of TNF-α release on TLR1 [8]: dependent
- adjuvant activity in mice [3]: matching or surpassing the in vivo activity of diprovocim-1
- fold more active than diprovocim-1 ([5]; EC50 compared with diprovocim-1): 2 fold
- dependence of TNF-α release on TLR2 [9]: dependent

- murine efficacy/activity in words [5]: modest increase in the efficacy
SMILES: CC(C)(C)OC(=O)NCCOCCOCCOCCOCCC(=O)OCCCCCCCCCCCCNC(=O)[C@@H]1CN(C(=O)c2ccc(C(=O)N3C[C@@H](C(=O)N[C@H]4C[C@@H]4c4ccccc4)[C@H](C(=O)N[C@H]4C[C@@H]4c4ccccc4)C3)cc2)C[C@H]1C(=O)N[C@H]1C[C@@H]1c1ccccc1 [compound 55, 12-((3S,4S)-1-(4-((3S,4S)-3,4-Bis(((1S,2R)-2-phenylcyclopropyl)carbamoyl)pyrrolidine-1-carbonyl)benzoyl)-4-(((1S,2R)-2-phenylcyclopropyl)carbamoyl)pyrrolidine-3-carboxamido)-dodecyl 2,2-dimethyl-4-oxo-3,8,11,14,17-pentaoxa-5-azaicosan-20-oate]
